Assay results reported in ChEMBL document CHEMBL4311965, “Antimicrobial activity of amphipathic α,α-disubstituted β-amino amide derivatives against ESBL - CARBA producing multi-resistant bacteria; effect of halogenation, lipophilicity and cationic character” (Eur J Med Chem, 2019).

Key:
Type in all cases: ADME
[1] = Drug metabolism in Sprague-Dawley rat liver microsomes assessed as CYP450-mediated N-(2-aminoethyl)-2-(aminomethyl)-2-[(3,5-bis(trifluoromethyl)phenyl)methyl]-3-(4-hydroxy-3,5-bis(trifluoromethyl)phenyl)propanamide formation incubated up to 3 hrs in presence of NADPH regenerating system by RP-HPLC-MS analysis
Procedure, shortened: (§1)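 Substrate at 1 µL of 100 µM aqueous stock in 100 mM potassium phosphate, pH 7.4, with NADPH regenerating system. Pooled male Sprague–Dawley rat liver microsomes (20 mg/mL stock) added, then incubated at 37 °C. Sampled at 0–180 min and quenched with cold methanol containing propranolol internal standard. Analysed by RP-HPLC–HRMS in positive ESI mode. Metabolites confirmed by HCD MS2. Triplicate incubations.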

[2] = Drug metabolism in Sprague-Dawley rat liver microsomes assessed as CYP450-mediated 4-[2-(aminomethyl)-3-[3,5-bis(trifluoromethyl)phenyl]-2-(4,5-dihydrooxazol-3-ium-2-yl)propyl]-2,6-bis(trifluoromethyl)phenol formation incubated up to 3 hrs in presence of NADPH regenerating system by RP-HPLC-MS analysis; procedure, shortened: as §1
[3] = Drug metabolism in Sprague-Dawley rat liver microsomes assessed as CYP450-mediated 2-[[2-(aminomethyl)-3-[3,5-bis(trifluoromethyl)phenyl]-2-[[3,5-bis(trifluoromethyl)phenyl]methyl]propanoyl]amino]acetic acid formation incubated up to 3 hrs in presence of NADPH regenerating system by RP-HPLC-MS analysis; procedure, shortened: as §1
[4] = Drug metabolism in Sprague-Dawley rat liver microsomes assessed as CYP450-mediated N-(2-aminoethyl)-2-(aminomethyl)-2-[(3,5-dibromo-4-hydroxy-phenyl)methyl]-3-(3,5-dibromophenyl)propanamide formation incubated up to 3 hrs in presence of NADPH regenerating system by RP-HPLC-MS analysis; procedure, shortened: as §1

| Compound | Drug metabolism [1] | Drug metabolism [2] | Drug metabolism [3] | Drug metabolism [4] |
| --- | --- | --- | --- | --- |
| NCCNC(=O)C(CN)(Cc1cc(C(F)(F)F)cc(C(F)(F)F)c1)Cc1cc(C(F)(F)F)cc(C(F)(F)F)c1 | Metabolite_Notdetected | Metabolite_Notdetected | Metabolite_Notdetected | – |
| NCCNC(=O)C(CN)(Cc1cc(Br)cc(Br)c1)Cc1cc(Br)cc(Br)c1 | – | – | – | Metabolite_Notdetected |
